# Experimental data: the array DNA melting data of Ke et al. (doi:10.1101/2024.01.08.574731)
# Key:
# [1] = folding enthalpy; higher = less favourable; fluorescence melt of hairpins on a sequencing array, two-state fit; settings: sodium 0.088 M
# Procedure, shortened: (§1)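 With Cy3 and quencher oligos annealed, library hairpins on a sequenced MiSeq flow cell were imaged for Cy3 fluorescence in 50 mM Na-HEPES pH 8.0, 25 mM NaCl, in 2.5 °C steps up to 60 °C. Melting temperature and folding enthalpy were derived from bootstrapped two-state fits of signals normalised to pre-quench Cy3 and to control constructs. Four replicates were combined by inverse variance, with fitted temperatures raised by 9.35 °C to match UV melts.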
# [2] = melting temperature; fluorescence melt of hairpins on a sequencing array, two-state fit, raised by 9.35 °C to match UV melts; settings: sodium 0.088 M
# Procedure, shortened: as §1
Sequence,folding enthalpy [1],Tm [2]
GCGTTAGGAAACTAGTGC ((..(((....)))..)),-11.4 kcal/mol,25.7 °C
GTGACGCGAAAGCGCAC (((.(((....)))))),-15 kcal/mol,58.8 °C
GTAAAGCGAAAGCTGTAC (((.(((....))).))),-20.4 kcal/mol,44.4 °C
GCTTGGGGAAACCCGAGC (((.(((....))).))),-41.7 kcal/mol,56.7 °C
GTATGCGGAAACGTATAC ((((.((....)).)))),-31 kcal/mol,46.5 °C
GGAAGAGGAAACTCTTCC (((((((....))))))),-42.1 kcal/mol,58.2 °C
GATCAGCCTCTGATC ((((((...)))))),-38.5 kcal/mol,47.9 °C
GATCAGACCCTGATC ((((((...)))))),-33.4 kcal/mol,47.7 °C
GATCAAGCGCTTGATC ((((((....)))))),-51.6 kcal/mol,55.9 °C
GCGAGATTTCGC ((((....)))),-20.1 kcal/mol,50.1 °C
GATCCATCTTGGATC ((((((...)))))),-35.2 kcal/mol,51.6 °C
GAGATAACGAAAGTTCTC (((..(((....)))))),-20.8 kcal/mol,30.7 °C
GGGCGCGGAAACGCACCC (((.(((....))).))),-43.8 kcal/mol,62.6 °C
GATCGTGTTACGATC ((((((...)))))),-35.6 kcal/mol,56.9 °C
CGGCTCGGAAACGATCCG (((.(((....))).))),-44.5 kcal/mol,49.2 °C
CGAGCGGAAACGCGCTCG ((((((....)))..))),-26.4 kcal/mol,68.5 °C
GATACGCGAAAGCGAATC (((.(((....))).))),-21.6 kcal/mol,49.4 °C
GATCGATCCTTCGATC ((((((....)))))),-45.3 kcal/mol,55.5 °C
GCGAAGCGAAAGCTGTGC ((..(((....)))..)),-8.75 kcal/mol,46.5 °C
GAAGTTGGAAACAGCTTC ((((.((....)).)))),-38.7 kcal/mol,44.4 °C
CGATTCCGGAAACGGTCG (((..(((....)))))),-27.7 kcal/mol,36.2 °C
GCAATGCGAAAGCGCTGC (((..((....))..))),-20 kcal/mol,49.2 °C
GTGGGGTCGAAAGACCAC (((..(((....)))))),-19.2 kcal/mol,63.1 °C

Sequence,folding enthalpy [1],Tm [2]
GTACGTCGAAAGACATAC (((.(((....))).))),-20.1 kcal/mol,38.4 °C
GCTCTTTCGAAAGAAAGC (((..(((....)))))),-13.4 kcal/mol,32.5 °C
CGTCCGGAAACGGGAACG ((((((....)))..))),-22.5 kcal/mol,38.9 °C
GCATTCGGAAACGGATGC ((((.((....)).)))),-36.9 kcal/mol,54 °C
GCTAAGCGAAAGCATCGC ((.(.((....)).).)),-11.1 kcal/mol,30.7 °C
GTGAACGAAAGTTCAC ((((((....)))))),-26 kcal/mol,68.6 °C
GATCGTCCAAACGATC ((((((....)))))),-42.7 kcal/mol,55.2 °C
GCCAGCGAAAGCTCGGGC ((((((....)))..))),-20.4 kcal/mol,52.3 °C
GGCACAGGAAACTACGCC (((..((....))..))),-29.9 kcal/mol,39.8 °C
GTCTGCGAAAGCATGAC ((((((....))).))),-23.5 kcal/mol,52.7 °C
GCGTATCCACGC ((((....)))),-26.4 kcal/mol,51.7 °C
GGGGTCGGAAACGGCTCC ((.(.((....)).).)),-42.8 kcal/mol,49.6 °C
GACAAACGAAAGTTGTC (((.(((....)))))),-29.1 kcal/mol,48.2 °C
GTGGTAGGAAACTACTAC ((.((((....)))).)),-32.2 kcal/mol,41.8 °C
GATTCCGAAAGGATCATC ((((((....)))..))),-17 kcal/mol,29.6 °C
GGCATTTCGAAAGAAGCC (((..(((....)))))),-20.2 kcal/mol,34.4 °C
GCCCCAGGAAACCAGGGC ((((..(....)..)))),-23.4 kcal/mol,45.6 °C
GGGAGCGAAAGCTGTCCC ((((((....)))..))),-17.2 kcal/mol,45.6 °C
GGTTCTGGAAACGGAATC (.(((.(....).))).),-18.7 kcal/mol,33 °C
GGGGTTGGAAACAGTCCC (((..((....))..))),-24.5 kcal/mol,36 °C
GCGTACGAAAGTATACGC ((((((....)))..))),-34 kcal/mol,51.4 °C
GTTCTGGGAAACCAGAAC (((((((....))))))),-42.9 kcal/mol,60.5 °C
GCTGACACGAAAGTGAGC (((..(((....)))))),-18.3 kcal/mol,40.3 °C

Sequence,folding enthalpy [1],Tm [2]
GCTGGTGGAAACACTGGC ((..(((....)))..)),-30.1 kcal/mol,45.9 °C
GGGTCTGGAAACGGACTC (.(((.(....).))).),-28.3 kcal/mol,37.5 °C
GATCACTGGAGTGATC ((((((....)))))),-48.7 kcal/mol,55.7 °C
GTATCCGGAAACGGATAC (((((((....))))))),-36.6 kcal/mol,63.7 °C
GGCCGCGAAAGCGTCGCC ((((((....)))..))),-16.7 kcal/mol,55.9 °C
GCCGTGCGAAAGCATAGC ((..(((....)))..)),-13.6 kcal/mol,43.3 °C
GGGCGAGGAAACTCACCC (((.(((....))).))),-41 kcal/mol,49.6 °C
GGAGATTCGAAAGAATCC (((..(((....)))))),-13.3 kcal/mol,38.7 °C
GTCCTTCGAAAGAATGAC (((.(((....))).))),-30.3 kcal/mol,39.2 °C
GATTGCGAAAGCATCATC ((((((....)))..))),-10.9 kcal/mol,29.6 °C
GACACCGGAAACGGTACC (..((((....))))..),-10.5 kcal/mol,24.2 °C
GCATGCGAAAGCAGTTGC ((((((....)))..))),-16.5 kcal/mol,43 °C
GTTCCGAAAGGAAC (((((....))))),-29.5 kcal/mol,66.9 °C
TACACGAAAGTGTA (((((....))))),-13.7 kcal/mol,57.8 °C
GTATGAGGAAACTCATGC (.(((((....))))).),-26.4 kcal/mol,44.5 °C
GCCAAGCGAAAGCTGGC (((.(((....)))))),-28.3 kcal/mol,68.5 °C
GATCTGGAACAGATC ((((((...)))))),-37.7 kcal/mol,58.8 °C
GTTTCTGGAAACAGAAAC (((((((....))))))),-43.3 kcal/mol,55.1 °C
GCAGAATCGAAAGATTGC (((..(((....)))))),-21.1 kcal/mol,34.6 °C
GACAGGGGAAACCCTGTC (((((((....))))))),-42.6 kcal/mol,66.4 °C
GCAAGGACGAAAGTCTGC (((..(((....)))))),-17.5 kcal/mol,44.6 °C
GATCTCACGAGAGATC ((((((....)))))),-39.5 kcal/mol,52.3 °C
GCAGTTGGAAACAACCGC ((.((((....)))).)),-23.6 kcal/mol,44.1 °C

Sequence,folding enthalpy [1],Tm [2]
GATCGCCACAGCGATC ((((((....)))))),-38.2 kcal/mol,68.8 °C
GTTGAACGAAAGTTTAAC (((.(((....))).))),-31.7 kcal/mol,45.3 °C
GTTTAACGAAAGTTTAAC (((.(((....))).))),-23.4 kcal/mol,36.2 °C
TCAACGAAAGTTGA (((((....))))),-17.5 kcal/mol,52 °C
GAAACCGAAAGGTCCTTC ((((((....)))..))),-14.6 kcal/mol,30.7 °C
GATCATTTGGATGATC ((((((....)))))),-36.9 kcal/mol,48.5 °C
GATCAGCGACCTGATC ((((((....)))))),-31.3 kcal/mol,47.4 °C
GATACGGGAAACCGTGTC ((.((((....)))).)),-30.7 kcal/mol,49.2 °C
GCGTGAGGAAACTCGCGC (((.(((....))).))),-43 kcal/mol,64.8 °C
GTAGGGCGAAAGCCATAC (((.(((....))).))),-22.2 kcal/mol,55.6 °C
GATCATCGTTATGATC ((((((....)))))),-32.4 kcal/mol,47.2 °C
GCCTCGCGAAAGCGGCGC ((..(((....)))..)),-16.4 kcal/mol,58.5 °C
GATCAGGGAAACCTGACC (.(((((....))))).),-17.2 kcal/mol,36.3 °C
GATCTAATATAGATC ((((((...)))))),-28.6 kcal/mol,38.8 °C
GCAGGGGGAAACCCTTGC (((.(((....))).))),-30.8 kcal/mol,52.2 °C
GCCGAGCGAAAGCCTGGC (((..((....))..))),-17 kcal/mol,62.6 °C
GAGAGTGCGAAAGCACTC (((..(((....)))))),-7.98 kcal/mol,64.5 °C
GCAATTCGAAAGAAATGC (((.(((....))).))),-36.8 kcal/mol,46.1 °C
GTTAGAGGAAACTCTAGC (.(((((....))))).),-23.1 kcal/mol,34.5 °C
GCATCGCGAAAGCCCTGC (((..((....))..))),-7.86 kcal/mol,33 °C
GATCTCCCGAAAGGGATC (((..(((....)))))),-9.21 kcal/mol,29.6 °C
GGGCTTGGAAACAGGTCC ((.(.((....)).).)),-27.9 kcal/mol,39.7 °C
GTCGACGAAAGTCCGAC ((((((....))).))),-21.3 kcal/mol,51.7 °C
